Experimental data as given in ChEMBL document CHEMBL1141109, “Synthesis of an estrogen receptor beta-selective radioligand: 5-[18F]fluoro-(2R,3S)-2,3-bis(4-hydroxyphenyl)pentanenitrile and comparison of in vivo distribution with 16alpha-[18F]fluoro-17beta-estradiol” (J Med Chem, 2005).
Each block holds one compound with its values, some of them ahead of it.

Legend:
[1] = Biodistribution of [18F]FES in alpha estrogen receptor knock out mouse ovaries after 2 h; (n=3); type: ADME, organism-based, Female gonad; conditions: in vivo
Method in brief: (§1)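 Female αERKO mice were rested 48 h after shipping and fed estrogen-free chow. They were staged by daily vaginal smears and studied in diestrus. Each received 13 µCi [18F]FES in 100 µL 10% ethanol/saline and was sacrificed at 30 min, 1 h or 2 h (n = 3 per time). Tissue uptake is given as %ID/g ± SD.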

[2] = Biodistribution of [18F]FES in alpha estrogen receptor knock out mouse lung after 1 h; (n=3); type: ADME, organism-based; conditions: in vivo
[3] = Biodistribution of [18F]-FES in alpha estrogen receptor knock out mouse liver after 1 h; (n=3); type: ADME, organism-based; conditions: in vivo; method in brief: as §1
[4] = Biodistribution of [18F]FES in alpha estrogen receptor knock out mouse blood after 1 h; (n=3); type: ADME, organism-based; conditions: in vivo; method in brief: as §1
[5] = Biodistribution of [18F]-FES in beta estrogen receptor knock out mouse brain after 30 min; (n=3); type: ADME, organism-based; conditions: in vivo, 0.5 h
Method in brief: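 βERKO mice rested 48 h after shipping, fed estrogen-free chow and staged by vaginal smears. Repeated swabbing caused pseudopregnancy in some, so this group was studied in estrus. Mice given [18F]FES were sacrificed at 30 min (n = 3). Uptake is reported as %ID/g ± SD.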

[6] = Biodistribution of [18F]FES in beta estrogen receptor knock out mouse kidney after 30 min(n=2); mice in nonestrus stage; type: ADME, organism-based; conditions: in vivo, 0.5 h
[7] = Biodistribution of [18F]FES in beta estrogen receptor knock out mouse lung after 1 h; (n=3); type: ADME, organism-based; conditions: in vivo
[8] = Biodistribution of [18F]FES in alpha estrogen receptor knock out mouse muscle after 30 min; (n=3); type: ADME, organism-based, Muscle tissue; conditions: in vivo, 0.5 h
[9] = Biodistribution of [18F]FES in alpha estrogen receptor knock out mouse uterus after 2 h; (n=3); type: ADME, organism-based; conditions: in vivo
[10] = Biodistribution of [18F]FES in beta estrogen receptor knock out mouse spleen after 2 h; (n=3); type: ADME, organism-based; conditions: in vivo
[11] = Biodistribution of [18F]FES in alpha estrogen receptor knock out mouse heart after 1 h; (n=3); type: ADME, organism-based; conditions: in vivo
Method in brief: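 Female αERKO mice rested 48 h after shipping and fed estrogen-free chow. Estrous stage was checked by daily vaginal smears, and mice were used in diestrus. Each received 13 µCi [18F]FES in 100 µL 10% ethanol/saline. Animals were sacrificed at 30 min, 1 h or 2 h (n = 3 each). Tissue uptake is reported as %ID/g ± SD.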

[12] = Biodistribution of [18F]FES in beta estrogen receptor knock out mouse fat after 30 min(n=2); mice in nonestrus stage; type: ADME, organism-based, Adipose tissue; conditions: in vivo, 0.5 h
[13] = Biodistribution of [18F]FES in beta estrogen receptor knock out mouse blood after 1 h; (n=3); type: ADME, organism-based; conditions: in vivo
[14] = Biodistribution of [18F]FEDPN in rat blood after 30 min when given in tail vein; (n=5); type: ADME, organism-based; conditions: in vivo, iv, 0.5 h
Method in brief: (§2)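 Immature female Sprague–Dawley rats (<25 days old) under isoflurane/O2 got 20 µCi tracer in 150 µL 20% ethanol/saline by tail vein. […] Rats were killed at 30 min, 1 h or 2 h. Organs were blotted, weighed and gamma-counted against an injectate standard. Data are %ID/g ± SD, five rats per point.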

[15] = Biodistribution of [18F]FEDPN in rat lung after 2 h when given in tail vein; (n=5); type: ADME, organism-based; conditions: in vivo, iv; method in brief: as §2
[16] = Biodistribution of [18F]FEDPN in alpha estrogen receptor knock out mouse blood after 1 h; (n=3); type: ADME, organism-based; conditions: in vivo
Method in brief: (§3)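 ERKO female mice (αERKO or βERKO), rested 48 h after shipping, placed on estrogen-free chow, and staged by daily vaginal smears. Injected in a nonestrous stage with 11 µCi [18F]FEDPN in 130 µL of 10% ethanol/saline. Killed at 30 min, 1 h or 2 h. Organs counted and reported as %ID/g ± SD, three animals per point.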

[17] = Biodistribution of [18F]FEDPN in beta estrogen receptor knock out mouse thymus after 2 h; (n=3); type: ADME, organism-based; conditions: in vivo
Method in brief: (§4)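 αERKO and βERKO mice, staged by daily vaginal smears and kept on estrogen-free chow, were studied in a nonestrous stage. Each mouse received 11 μCi of tracer in 130 μL of 10% ethanol/saline. Mice were killed at 30 min, 1 h or 2 h (n = 3 each). Organs were removed, blotted, weighed and gamma-counted against an injectate standard. Uptake is given as %ID/g ± SD.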

[18] = Biodistribution of [18F]FEDPN in alpha estrogen receptor knock out mouse ovaries after 30 min; (n=3); type: ADME, organism-based, Female gonad; conditions: in vivo, 0.5 h; method in brief: as §4
[19] = Biodistribution of [18F]FEDPN in rat thymus after 1 h block when given in tail vein; (n=5); type: ADME, organism-based; conditions: in vivo, iv; method in brief: as §2
[20] = biological target: Estrogen receptor (Mus musculus) (UniProt O08537+P19785); assay: Ratio of [18F]FEDPN uptake in uterus of ERbeta KO-mouse and ERalpha KO-mouse (nonestrus) after 1 hr
Chain of Estrogen receptor (Mus musculus) (O08537 whole entry, looked up): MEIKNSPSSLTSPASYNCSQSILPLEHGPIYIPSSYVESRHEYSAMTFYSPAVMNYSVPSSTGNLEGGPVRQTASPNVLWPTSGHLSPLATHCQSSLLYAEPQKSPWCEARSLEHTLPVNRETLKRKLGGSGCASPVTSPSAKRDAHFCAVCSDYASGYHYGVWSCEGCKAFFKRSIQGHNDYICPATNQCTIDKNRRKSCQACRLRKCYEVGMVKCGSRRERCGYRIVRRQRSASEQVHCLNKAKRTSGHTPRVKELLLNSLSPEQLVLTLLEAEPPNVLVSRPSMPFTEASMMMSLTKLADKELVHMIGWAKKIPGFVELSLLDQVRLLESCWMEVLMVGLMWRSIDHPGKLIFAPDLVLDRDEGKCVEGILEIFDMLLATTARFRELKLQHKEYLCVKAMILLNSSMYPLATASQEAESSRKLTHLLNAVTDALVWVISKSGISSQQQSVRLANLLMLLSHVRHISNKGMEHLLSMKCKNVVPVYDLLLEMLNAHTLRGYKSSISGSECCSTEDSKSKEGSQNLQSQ
Chain of Estrogen receptor (Mus musculus) (P19785 whole entry, looked up): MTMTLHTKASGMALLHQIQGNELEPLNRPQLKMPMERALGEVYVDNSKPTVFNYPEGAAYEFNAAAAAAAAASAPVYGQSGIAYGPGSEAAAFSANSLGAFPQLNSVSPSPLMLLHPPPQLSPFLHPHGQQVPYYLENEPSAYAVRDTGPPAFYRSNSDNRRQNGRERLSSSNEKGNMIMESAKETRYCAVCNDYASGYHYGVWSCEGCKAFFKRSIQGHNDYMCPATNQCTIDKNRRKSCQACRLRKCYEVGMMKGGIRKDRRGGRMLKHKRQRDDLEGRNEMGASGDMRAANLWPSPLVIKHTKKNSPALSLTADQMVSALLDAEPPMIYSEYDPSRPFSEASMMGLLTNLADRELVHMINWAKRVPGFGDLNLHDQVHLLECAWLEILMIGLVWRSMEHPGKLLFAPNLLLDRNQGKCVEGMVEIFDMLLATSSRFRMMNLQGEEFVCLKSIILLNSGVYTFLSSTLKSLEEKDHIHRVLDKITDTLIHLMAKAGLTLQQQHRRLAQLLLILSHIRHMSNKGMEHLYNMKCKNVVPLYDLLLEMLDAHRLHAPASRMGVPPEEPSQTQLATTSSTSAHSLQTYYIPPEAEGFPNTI

[21] = Biodistribution of [18F]FEDPN in rat ovaries after 1 h block when given in tail vein; (n=5); type: ADME, organism-based, Female gonad; conditions: in vivo, iv; method in brief: as §2
[22] = Biodistribution of [18F]FEDPN in beta estrogen receptor knock out mouse muscle after 30 min; (n=3); type: ADME, organism-based, Muscle tissue; conditions: in vivo, 0.5 h; method in brief: as §4
[23] = Biodistribution of [18F]-FEDPN in rat muscle after 1 hr block when given in tail vein; (n=5); type: ADME, organism-based, Muscle tissue; conditions: in vivo, iv
Method in brief: (§5)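 Immature female Sprague–Dawley rats (<25 days old) anesthetized with isoflurane/O2. Given 20 µCi tracer by tail vein in 150 µL of 20% ethanol/saline. […] Killed at 30 min, 1 h or 2 h. Blood and organs blotted, weighed and gamma-counted against a standard dilution of the injectate. Reported as %ID/g ± SD, n=5.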

[24] = Biodistribution of [18F]FEDPN in alpha estrogen receptor knock out mouse ovaries after 2 h; (n=3); type: ADME, organism-based, Female gonad; conditions: in vivo; method in brief: as §4
[25] = Biodistribution of [18F]FEDPN in alpha estrogen receptor knock out mouse uterus after 30 min; (n=3); type: ADME, organism-based; conditions: in vivo, 0.5 h; method in brief: as §4
[26] = Biodistribution of [18F]FEDPN in alpha estrogen receptor knock out mouse bone after 30 min; (n=3); type: ADME, organism-based, Bone element; conditions: in vivo, 0.5 h; method in brief: as §3
[27] = Biodistribution of [18F]-FEDPN in rat kidney after 1 hr block when given in tail vein; (n=5); type: ADME, organism-based; conditions: in vivo, iv; method in brief: as §5
[28] = Biodistribution of [18F]FEDPN in rat spleen after 30 min when given in tail vein; (n=5); type: ADME, organism-based; conditions: in vivo, iv, 0.5 h; method in brief: as §2
[29] = Biodistribution of [18F]FEDPN in beta estrogen receptor knock out mouse brain after 1 h; (n=3); type: ADME, organism-based; conditions: in vivo; method in brief: as §4
[30] = Biodistribution of [18F]-FEDPN in alpha estrogen receptor knock out mouse brain after 2 h; (n=3); type: ADME, organism-based; conditions: in vivo; method in brief: as §3
[31] = Biodistribution of [18F]FEDPN in beta estrogen receptor knock out mouse blood after 1 h; (n=3); type: ADME, organism-based; conditions: in vivo; method in brief: as §4
[32] = Biodistribution of [18F]-FEDPN in rat fat after 1 h when given in tail vein; (n=5); type: ADME, organism-based, Adipose tissue; conditions: in vivo, iv; method in brief: as §5
[33] = Biodistribution of [18F]FEDPN in beta estrogen receptor knock out mouse spleen after 1 h; (n=3); type: ADME, organism-based; conditions: in vivo; method in brief: as §4
[34] = Biodistribution of [18F]FEDPN in rat thymus after 30 min when given in tail vein; (n=5); type: ADME, organism-based; conditions: in vivo, iv, 0.5 h; method in brief: as §2
[35] = Biodistribution of [18F]FEDPN in alpha estrogen receptor knock out mouse blood after 2 h; (n=3); type: ADME, organism-based; conditions: in vivo; method in brief: as §3

Biodistribution [1]: 0.18 %ID/g | Biodistribution [2]: 0.39 %ID/g | Biodistribution [3]: 5.24 %ID/g | Biodistribution [4]: 0.21 %ID/g | Biodistribution [5]: 0.71 %ID/g | Biodistribution [6]: 4.44 %ID/g | Biodistribution [7]: 1.48 %ID/g | Biodistribution [8]: 0.77 %ID/g | Biodistribution [9]: 0.36 %ID/g | Biodistribution [10]: 0.37 %ID/g | Biodistribution [11]: 0.15 %ID/g | Biodistribution [12]: 2.31 %ID/g | Biodistribution [13]: 0.3 %ID/g
Structure (SMILES): C[C@]12CC[C@@H]3c4ccc(O)cc4CC[C@H]3[C@@H]1C[C@@H](F)[C@@H]2O [FLUOROESTRADIOL]

Biodistribution [14]: 0.64 %ID/g | Biodistribution [15]: 0.19 %ID/g | Biodistribution [16]: 0.42 %ID/g | Biodistribution [17]: 0.11 %ID/g | Biodistribution [18]: 1.06 %ID/g | Biodistribution [19]: 0.16 %ID/g | Ratio [20]: 1.46 | Biodistribution [21]: 0.26 %ID/g | Biodistribution [22]: 1.45 %ID/g | Biodistribution [23]: 0.2 %ID/g | Biodistribution [24]: 0.28 %ID/g | Biodistribution [25]: 1.11 %ID/g | Biodistribution [26]: 3.47 %ID/g | Biodistribution [27]: 1.01 %ID/g | Biodistribution [28]: 0.31 %ID/g | Biodistribution [29]: 0.47 %ID/g | Biodistribution [30]: 0.28 %ID/g | Biodistribution [31]: 1.12 %ID/g | Biodistribution [32]: 0.37 %ID/g | Biodistribution [33]: 0.4 %ID/g | Biodistribution [34]: 0.52 %ID/g | Biodistribution [35]: 0.23 %ID/g
Structure (SMILES): N#C[C@H](c1ccc(O)cc1)[C@@H](CCF)c1ccc(O)cc1
